Activity calls are given as the source filed them. The calls are words filed in the database; no cut-off is given here.
What was measured:
[1] = Plasma concentration in Beagle dog at 1 mg/kg, iv after 1 hrs; format: ADME, organism-based, Canis lupus familiaris; parameters: dose 1 mg/kg, route intravenous
[2] = Plasma concentration in Sprague-Dawley rat at 1 mg/kg, iv after 480 mins; format: ADME, organism-based; parameters: dose 1 mg/kg, route intravenous
[3] = Half life in Beagle dog at 1 mg/kg, iv; format: ADME, organism-based, Canis lupus familiaris; parameters: dose 1 mg/kg, route intravenous; conditions: in vivo
Rattus norvegicus [4] = test: Androgenic effect in rat ORX model assessed as reversal of testosterone propionate-induced prostate weight treated at 10 mg/kg, po; format: functional, organism-based; parameters: dose 10 mg/kg; conditions: Prostate gland
[5] = Plasma concentration in Beagle dog at 10 mg/kg, po after 24 hrs; format: ADME, organism-based, Canis lupus familiaris; parameters: dose 10 mg/kg, route oral
[6] = Plasma concentration in Beagle dog at 10 mg/kg, po after 0.5 hrs; format: ADME, organism-based, Canis lupus familiaris; parameters: dose 10 mg/kg, route oral
[7] = Clearance in Beagle dog at 1 mg/kg, iv; format: ADME, organism-based, Canis lupus familiaris; parameters: dose 1 mg/kg, route intravenous; conditions: in vivo
[8] = Plasma concentration in Sprague-Dawley rat at 1 mg/kg, iv after 60 mins; format: ADME, organism-based; parameters: dose 1 mg/kg, route intravenous
[9] = Volume of distribution at steady state in Beagle dog at 1 mg/kg, iv; format: ADME, organism-based, Canis lupus familiaris; parameters: dose 1 mg/kg, route intravenous; conditions: in vivo, read-out: Vdss
[10] = Plasma concentration in Sprague-Dawley rat at 10 mg/kg, po after 30 mins; format: ADME, organism-based; parameters: dose 10 mg/kg, route oral
[11] = Plasma concentration in Sprague-Dawley rat at 10 mg/kg, po after 120 mins; format: ADME, organism-based; parameters: dose 10 mg/kg, route oral
[12] = Plasma concentration in Beagle dog at 10 mg/kg, po after 0.25 hrs; format: ADME, organism-based, Canis lupus familiaris; parameters: dose 10 mg/kg, route oral
[13] = Plasma concentration in Beagle dog at 10 mg/kg, po after 4 hrs; format: ADME, organism-based, Canis lupus familiaris; parameters: dose 10 mg/kg, route oral
[14] = Plasma concentration in Beagle dog at 1 mg/kg, iv after 2 hrs; format: ADME, organism-based, Canis lupus familiaris; parameters: dose 1 mg/kg, route intravenous
Liver microsomes = test: Metabolic stability in rat liver microsomes assessed as intrinsic clearance; format: ADME, Microsome
[15] = Oral bioavailability in rat; format: ADME, organism-based; conditions: in vivo
[16] = AUC (8 hrs) in Sprague-Dawley rat at 1 mg/kg, iv; format: ADME, organism-based; parameters: time < 8 hr, dose 1 mg/kg, route intravenous; conditions: plasma
[17] = Clearance in Sprague-Dawley rat at 1 mg/kg, iv; format: ADME, organism-based; parameters: dose 1 mg/kg, route intravenous; conditions: in vivo
[18] = Plasma concentration in Beagle dog at 1 mg/kg, iv after 8 hrs; format: ADME, organism-based, Canis lupus familiaris; parameters: dose 1 mg/kg, route intravenous
[19] = Plasma concentration in Sprague-Dawley rat at 1 mg/kg, iv after 120 mins; format: ADME, organism-based; parameters: dose 1 mg/kg, route intravenous
[20] = Plasma concentration in Beagle dog at 1 mg/kg, iv after 0.25 hrs; format: ADME, organism-based, Canis lupus familiaris; parameters: dose 1 mg/kg, route intravenous
[21] = Plasma concentration in Sprague-Dawley rat at 10 mg/kg, po after 360 mins; format: ADME, organism-based; parameters: dose 10 mg/kg, route oral
[22] = Agonist activity at androgen receptor LBD T877A mutant in mouse NIH3T3 cells transiently transfected with beta-galactosidase reporter gene assessed as cellular transformation by R-SAT assay; format: functional, cell-based
How it was run: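 AR expression vector transiently co-transfected (Polyfect) with β-galactosidase and coactivators SRC1, DRIP205 and GRIP1 into NIH-3T3 fibroblasts at 60-70% confluency. ONPG substrate added, absorbance read at 420 nm. EC50 from a hyperbolic fit. Mean ± SEM of three or more independent experiments.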

[23] = Cmax in Beagle dog at 10 mg/kg, po; format: ADME, organism-based, Canis lupus familiaris; parameters: dose 10 mg/kg, route oral; conditions: in vivo
[24] = Plasma concentration in Sprague-Dawley rat at 1 mg/kg, iv after 360 mins; format: ADME, organism-based; parameters: dose 1 mg/kg, route intravenous
[25] = Volume of distribution at steady state in Sprague-Dawley rat at 1 mg/kg, iv; format: ADME, organism-based; parameters: dose 1 mg/kg, route intravenous; conditions: in vivo, read-out: Vdss
[26] = Plasma concentration in Beagle dog at 1 mg/kg, iv after 0.08 hrs; format: ADME, organism-based, Canis lupus familiaris; parameters: dose 1 mg/kg, route intravenous
[27] = Plasma concentration in Beagle dog at 1 mg/kg, iv after 6 hrs; format: ADME, organism-based, Canis lupus familiaris; parameters: dose 1 mg/kg, route intravenous
[28] = Metabolic stability in human hepatocyte assessed as half life; format: ADME, cell-based, Liver; conditions: hepatocytes
[29] = Plasma concentration in Beagle dog at 1 mg/kg, iv after 24 hrs; format: ADME, organism-based, Canis lupus familiaris; parameters: dose 1 mg/kg, route intravenous
[30] = Plasma concentration in Beagle dog at 10 mg/kg, po after 1 hrs; format: ADME, organism-based, Canis lupus familiaris; parameters: dose 10 mg/kg, route oral
[31] = Cmax in Beagle dog at 1 mg/kg, iv; format: ADME, organism-based, Canis lupus familiaris; parameters: dose 1 mg/kg, route intravenous; conditions: in vivo
Rattus norvegicus [32] = test: Androgenic effect in castrated rat prostate assessed as reversal at 0.3 to 3 mg/kg/day sc using osmotic pump after 14 days; format: functional, Prostate gland; conditions: route subcutaneous
How it was run: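 Orchiectomized male rats received compound by subcutaneous osmotic pump for 14 days at 0.1-3 (mg/kg)/day. […] Levator ani and ventral prostate were weighed after 2 weeks and compared with sham-operated vehicle-treated controls, expressed as reversal of ORX-induced atrophy.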

[33] = Plasma concentration in Sprague-Dawley rat at 1 mg/kg, iv after 30 mins; format: ADME, organism-based; parameters: dose 1 mg/kg, route intravenous
[34] = Binding affinity to androgen receptor LBD T877A mutant in hamster DDT cells by scintillation counting; format: cell-based, Cricetinae
[35] = Plasma concentration in Sprague-Dawley rat at 10 mg/kg, po after 60 mins; format: ADME, organism-based; parameters: dose 10 mg/kg, route oral
Androgen receptor = target: T1, Androgen receptor (Mus musculus, UniProt P19091); test: Agonist activity at androgen receptor in mouse NIH3T3 cells transiently transfected with beta-galactosidase reporter gene assessed as cellular transformation by R-SAT assay
T1 sequence (P19091 whole entry): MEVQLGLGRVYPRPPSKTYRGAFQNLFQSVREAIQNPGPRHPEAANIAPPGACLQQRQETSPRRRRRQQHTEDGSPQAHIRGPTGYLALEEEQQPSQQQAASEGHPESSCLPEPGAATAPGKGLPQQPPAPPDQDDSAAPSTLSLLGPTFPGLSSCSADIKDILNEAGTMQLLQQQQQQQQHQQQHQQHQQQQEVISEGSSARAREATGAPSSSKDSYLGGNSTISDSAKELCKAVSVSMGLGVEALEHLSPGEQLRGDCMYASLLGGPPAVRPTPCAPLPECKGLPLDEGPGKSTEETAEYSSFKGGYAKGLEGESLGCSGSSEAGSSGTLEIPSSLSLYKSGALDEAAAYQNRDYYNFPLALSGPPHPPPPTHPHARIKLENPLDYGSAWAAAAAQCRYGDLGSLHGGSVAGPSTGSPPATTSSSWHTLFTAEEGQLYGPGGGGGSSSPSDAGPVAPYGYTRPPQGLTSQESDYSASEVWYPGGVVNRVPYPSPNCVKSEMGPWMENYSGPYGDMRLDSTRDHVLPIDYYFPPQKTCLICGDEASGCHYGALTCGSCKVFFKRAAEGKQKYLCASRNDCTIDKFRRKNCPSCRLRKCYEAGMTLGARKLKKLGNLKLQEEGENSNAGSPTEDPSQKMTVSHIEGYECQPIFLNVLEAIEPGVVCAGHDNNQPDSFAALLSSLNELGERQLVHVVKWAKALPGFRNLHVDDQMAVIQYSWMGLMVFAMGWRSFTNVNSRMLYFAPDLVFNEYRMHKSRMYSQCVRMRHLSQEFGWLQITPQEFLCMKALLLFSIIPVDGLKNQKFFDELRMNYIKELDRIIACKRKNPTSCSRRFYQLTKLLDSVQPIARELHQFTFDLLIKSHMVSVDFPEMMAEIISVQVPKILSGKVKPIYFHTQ

[36] = Plasma concentration in Sprague-Dawley rat at 1 mg/kg, iv after 10 mins; format: ADME, organism-based; parameters: dose 1 mg/kg, route intravenous
[37] = Plasma concentration in Beagle dog at 10 mg/kg, po after 2 hrs; format: ADME, organism-based, Canis lupus familiaris; parameters: dose 10 mg/kg, route oral
[38] = AUC (0 to infinity) in Beagle […] at 10 mg/kg, po; format: ADME, organism-based, Canis lupus familiaris; parameters: time infinity, dose 10 mg/kg, route oral; conditions: plasma
[39] = Oral bioavailability in Beagle […] at 10 mg/kg, po; format: ADME, organism-based, Canis lupus familiaris; conditions: in vivo
[40] = Oral bioavailability in dog; format: ADME, organism-based, Canis lupus familiaris; conditions: in vivo

`Cc1c(N2[C@@H]3CC[C@H]2C[C@@](C)(O)C3)ccc(C#N)c1Cl` showed a concentration at 1 h [1] of 89.3 ng/mL, a concentration at 8 h [2] of 14.9 ng/mL and a half-life [3] of 2.1 h. The Activity (Rattus norvegicus [4]) was “Active”, the concentration at 24 h [5] was 3.2 ng/mL and the concentration at 0.5 h [6] was 592 ng/mL. For the same molecule, the clearance [7] was 42 mL/min/kg, the concentration at 1 h [8] was 137 ng/mL and the Vd [9] was 6.1 L/kg. For the same molecule, the concentration at 0.5 h [10] was 314 ng/mL, the concentration at 2 h [11] was 238 ng/mL and the concentration at 0.25 h [12] was 835 ng/mL. The concentration at 4 h [13] was 159 ng/mL, the concentration at 2 h [14] was 49.5 ng/mL and the CL (Liver microsomes) was 72 uL/ml.millig. It also gave a bioavailability [15] of 38%, an AUC at 8 h [16] of 631 ng·h/mL and a clearance [17] of 24.4 mL/min/kg. It also gave a concentration at 8 h [18] of 5.5 ng/mL, a concentration at 2 h [19] of 74.3 ng/mL and a concentration at 0.25 h [20] of 231 ng/mL. It also gave a concentration at 6 h [21] of 350 ng/mL, an EC50 [22] of 0.398 nM and a Cmax [23] of 835 ng/mL. For the same molecule, the concentration at 6 h [24] was 23.5 ng/mL, the Vd [25] was 3.91 L/kg and the concentration at 0.08 h [26] was 357 ng/mL. For the same molecule, the concentration at 6 h [27] was 9.5 ng/mL, the half-life [28] was 5 h and the concentration at 24 h [29] was 0.3 ng/mL. It also gave a concentration at 1 h [30] of 408 ng/mL, a Cmax [31] of 357 ng/mL and an Activity (Rattus norvegicus [32]) of 21%. For the same molecule, the concentration at 0.5 h [33] was 234 ng/mL, the pKi [34] was 5.5 and the concentration at 1 h [35] was 263 ng/mL. It also gave an EC50 (Androgen receptor) of 1 nM, a concentration at 10 min [36] of 447 ng/mL and a concentration at 2 h [37] of 270 ng/mL. It also gave an AUC(0-inf) [38] of 2210 ng·h/mL, a bioavailability [39] of 56% and a bioavailability [40] of 56%.

From ChEMBL document CHEMBL1156129, “Synthesis, structure-activity relationships, and characterization of novel nonsteroidal and selective androgen receptor modulators” (J Med Chem, 2009)
